# Key:
# [1] = molecular target: T1, Muscarinic acetylcholine receptor M2 (Rattus norvegicus, UniProt P10980); assay: The compound was tested in vitro for binding activity against M2 muscarinic receptor in homogenates of the brainstem of rat using [3H]quinuclidinyl benzilate (QNB) as radioligand; assay type: tissue-based, Brain
# T1 sequence (P10980 whole entry): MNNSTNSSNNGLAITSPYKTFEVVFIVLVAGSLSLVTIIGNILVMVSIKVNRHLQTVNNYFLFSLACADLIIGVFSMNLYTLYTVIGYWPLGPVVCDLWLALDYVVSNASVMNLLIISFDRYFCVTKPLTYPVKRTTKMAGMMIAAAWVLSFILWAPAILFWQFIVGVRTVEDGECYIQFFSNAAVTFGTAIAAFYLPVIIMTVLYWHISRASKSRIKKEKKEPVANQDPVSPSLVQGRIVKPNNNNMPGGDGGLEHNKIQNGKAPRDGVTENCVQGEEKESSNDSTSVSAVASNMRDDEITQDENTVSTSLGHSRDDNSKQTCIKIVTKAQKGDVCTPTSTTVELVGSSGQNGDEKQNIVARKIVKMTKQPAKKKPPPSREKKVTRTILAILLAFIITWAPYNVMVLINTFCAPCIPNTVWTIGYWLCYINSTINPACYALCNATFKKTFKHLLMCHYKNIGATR
# In short: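 Competition binding on rat brainstem homogenate with [3H]-QNB in 50 mM Tris buffer (pH 7.4) for 90 min at 25 °C. Separation is by rapid GF-B filtration with scintillation counting. 2 μM atropine defines non-specific binding. DMSO stays under 0.1%. Ki is taken from IC50 via Cheng–Prusoff using radioligand concentration and Kd.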
# [2] = molecular target: T2, Muscarinic acetylcholine receptor M1 (Rattus norvegicus, UniProt P08482); assay: The compound was tested in vitro for binding activity against M1 muscarinic receptor in homogenates of the cerebral cortex of rat using [3H]pirenzepine as radioligand; assay type: tissue-based
# T2 sequence (P08482 whole entry): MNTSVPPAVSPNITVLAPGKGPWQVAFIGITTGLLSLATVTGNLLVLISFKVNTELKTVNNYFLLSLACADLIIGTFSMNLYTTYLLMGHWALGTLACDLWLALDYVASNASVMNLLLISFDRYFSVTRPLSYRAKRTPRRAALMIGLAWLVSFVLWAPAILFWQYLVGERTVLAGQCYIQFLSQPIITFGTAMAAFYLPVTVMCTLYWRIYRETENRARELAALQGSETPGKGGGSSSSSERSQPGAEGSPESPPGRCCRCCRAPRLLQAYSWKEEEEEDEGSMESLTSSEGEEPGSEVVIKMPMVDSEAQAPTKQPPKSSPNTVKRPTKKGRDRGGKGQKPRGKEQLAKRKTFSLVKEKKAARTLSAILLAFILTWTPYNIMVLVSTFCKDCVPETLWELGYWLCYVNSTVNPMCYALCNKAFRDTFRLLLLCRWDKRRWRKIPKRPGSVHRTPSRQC
# In short: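 Rat cerebral cortex homogenate with [3H]-pirenzepine in 50 mM Tris buffer pH 7.4, 25 °C for 90 min. Bound ligand is separated by rapid GF-B filtration and counted by liquid scintillation. Non-specific binding is defined with 2 μM atropine. Compounds in DMSO, below 0.1% final. Ki = IC50/(1 + L/Kd) by Cheng–Prusoff.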
Structure (SMILES),Ki [1],Ki [2],-Log Ki [1]
C[C@H]1CCC[C@H](/C=C/[C@H]2[C@H]3COC(=O)[C@H]3C[C@H]3CCCC[C@@H]32)N1C (stereo in doubt; 2),0.00794 µM,0.0398 µM,
C[C@@H]1OC(=O)[C@H]2C[C@H]3CCCC[C@@H]3[C@@H](/C=C/[C@H]3CCC[C@H](C)N3C)[C@@H]12 [HIMBACINE],0.0126 µM,0.0794 µM,
C[C@H]1CCC[C@H](/C=C/[C@H]2[C@H]3COC(=O)[C@H]3C[C@H]3CCCC[C@@H]32)N1C (stereo in doubt),0.794 µM,1 µM,
C[C@H]1CCC[C@H](/C=C/[C@@H]2[C@H]3COC(=O)[C@H]3C[C@H]3CCCC[C@@H]32)N1C (stereo in doubt),,0.501 µM,6.4
C[C@H]1CCC[C@H](/C=C/[C@@H]2[C@H]3COC(=O)[C@H]3C[C@H]3CCCC[C@@H]32)N1C (stereo in doubt; 3),0.398 µM,0.631 µM,
